From article PMC7357868 (ACS chemical biology, 2019)

How the values were obtained:
recombinant hpol κ = conditions: cited from earlier work
[1] = system: hpol κ-proficient HAP-1 cells; assay: Clonogenic survival assay; format: cell-based, human; conditions: 250 μM TMZ alone, 1 h, 10 days culture
[2] = system: hpol κ-deficient HAP-1 cells; assay: Clonogenic survival assay; format: cell-based, human; conditions: 250 μM TMZ alone
[3] = system: hpol κ-proficient HAP-1 cells; assay: Alkaline comet assay; format: cell-based, human; conditions: 100 μM TMZ alone, 1 h
Outline: (§1)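 100 000 HAP-1 cells per well, test compound 0.5 μM alone or with alkylating agent (100 μM), 1 h; DMSO control. Cells embedded in low-melting agarose (200–300 per well), lysed 1 h, alkaline unwinding (200 mM NaOH, 1 mM EDTA) 20 min RT, electrophoresis 21 V, 30 min, 4 °C, SYBR Gold stain. Read-out is % DNA in tail per cell; ≥20 cells per replicate, three biological replicates, mean ±SD.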

[4] = system: hpol κ-deficient HAP-1 cells; assay: Alkaline comet assay; format: cell-based, human; conditions: 100 μM TMZ alone, 1 h
Outline: as §1

Compound | IC50 (recombinant hpol κ) | colonies formed relative to untreated cells [1] | colonies formed relative to untreated cells [2] | DNA damage (% DNA in tail) over untreated cells [3] | DNA damage (% DNA in tail) over control [4]
CCOc1nc2cccc(C(=O)OC(C)OC(=O)OC3CCCCC3)c2n1Cc1ccc(-c2ccccc2-c2nn[nH]n2)cc1 (stereo not drawn) [candesartan, candesartan cilexetil] | tens of micromolar |  |  |  | 
CC(C)c1ccc2c(c1)c(SC(C)(C)C)c(CC(C)(C)C(=O)O)n2Cc1ccc(Cl)cc1 [MK-886] | tens of micromolar |  |  |  | 
Cn1nnc2c(C(N)=O)ncn2c1=O [TMZ, temozolomide, reference compound] |  | ~ 75% | less than 50% | approximately sevenfold | significantly greater amount of DNA damage over control
